Most compounds without a hit are left out; they make up all but 3.9% or so of the library.
STAT1 activator – STAT1 signaling activators, primary screen, cell-based, HTS, luciferase reporter; NIH 3T3 STAT1-luciferase reporter, IFN-gamma, luminescence; 100% = IFN-gamma alone, no compound; activation (% of control), % at 5.5 µM; 2.6% of 200,000 active;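 active = activation above the screen-wide mean activation plus 3 SD, cut at about 130% in these data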;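 also: raw ratio to IFN-gamma control signal so 100% means no change and 0% no light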
NF-kB neuron act – activators of NF-kB expression in neurons, primary screen, cell-based, HTS; human neuronal cells, NF-kB reporter expression; active compounds read high; fold change at 12.5 µM; 1.6% of 190,000 active; in the data active = fold change above about 3.3
STAT1 blocker – STAT1 signaling inhibitors, primary screen, cell-based, HTS, luciferase reporter; inhibition, % at 5.5 µM; 0.35% of 200,000 active; NIH 3T3 STAT1-luciferase reporter, IFN-gamma, luminescence; AID 920, 2007;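 active = inhibition above a set limit, the mean inhibition across all tested compounds plus 3 SD, cut at about 34% in these data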;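 also: 0% = IFN-gamma with DMSO and 100% = IFN-gamma with 300 µM nifuroxazide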
APP 5'UTR act – activators of APP 5'UTR luciferase reporter, primary screen, SH-SY5Y cells. SH-SY5Y APP 5'UTR luciferase reporter, luminescence; zero percent = DMSO vehicle wells. activation, % at 2 µM. 1% of 190,000 active;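 active = activation above a set limit, based on mean plus 3 SD of controls, cut at about 140% in these data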
Pf gamet viab – late stage P. falciparum gametocyte viability inhibitors, primary screen, ATP luminescence, HTS; P. falciparum stage V gametocytes, 24 h; inhibition, % at 10.9 µM; 0.065% of 150,000 active;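 active = inhibition above the mean plus 3 SD of compounds within the control limits, set per campaign, cut at about 38% in these data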;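 also: 0% = DMSO wells and 100% = medium only without gametocytes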
STAT3 activator – IL-6 driven STAT3 reporter potentiators, primary screen, U3A cells, luciferase, luminescence, MLSCN library; IL-6 STAT3-luciferase reporter; 100% = signal with IL-6 EC80 alone; activation (% of control), % at 5.6 µM; 0.91% of 190,000 active; AID 871, 2007;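 active = activation above the screen-wide mean of compound activation plus 3 SD, cut at about 130% in these data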;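 also: 0% = background luminescence of wells with medium and substrate only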
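Material: STAT3-luciferase reporter U3A cells. Controls: IL-6-treated wells, 100% activation. Read-out: % activation versus median of IL-6-stimulated wells. Probe or stimulus: IL-6 stimulus at 33 ng/mL final. Timing: compound 1 h, then IL-6 6 h at 37 °C. Signal: reporter luminescence signal.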
STAT1 act conf – STAT1 signaling activators, confirmation, cell-based, HTS, luciferase reporter | shares compounds with STAT1 activator | NIH 3T3 STAT1-luciferase reporter, IFN-gamma potentiation, luminescence; 100% = IFN-gamma EC80 alone, no compound | activation (% of control), % at 5.7 µM | 97% of 1,200 active;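 active = activation above a set limit carried over from the earlier primary STAT1 screen, cut at about 140% in these data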;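 also: simple ratio to median IFN-gamma plus DMSO wells so 0% means no light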
NFkB act – NF-kB reporter activators, TNF-alpha stimulated, counter-screen for STAT1 activator project, cell-based, HEK293T, luciferase luminescence; 43% of 1,200 active; AID 1306, 2008; 100% = TNF-alpha with vehicle only; activation (% of control), % at 5.7 µM; shares compounds with STAT1 activator;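 active = activation above the mean of solvent-only control wells plus 3 SD, set per campaign, cut at about 130% in these data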;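 also: TNF-alpha given at a submaximal dose yielding about 80% of full reporter signal; values are well signal over median control so 100% means no change and 0% no light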
STAT3 act STAT1c – STAT3 reporter activation by STAT1 hits, confirmation, counter-screen for STAT1 activator project, U3A cells, luciferase, luminescence. AID 1316, 2008. IL-6; cells lack STAT1; 100 = IL-6 alone, no compound effect. shares compounds with STAT1 activator. 46% of 1,200 active. activation (% of control), % at 5.7 µM;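 active = activation above the solvent-only control well mean plus 3 SD, set per plate batch, cut at about 110% in these data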;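 also: 0% = no luminescence and 100% = median IL-6 plus DMSO wells; higher means more STAT3 reporter activation so hits are non-selective activators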
Starred values were filed as active, the others as inactive; . = no result shown.

SMILES	STAT1 activator	NF-kB neuron act	STAT1 blocker	APP 5'UTR act	Pf gamet viab	STAT3 activator	STAT1 act conf	NFkB act	STAT3 act STAT1c
COc1ccc(CNC(=O)c2ccc(CS(=O)(=O)Cc3ccccc3F)o2)cc1	91.7	1.03	7.4	-5.7	-31.4	110.6	.	.	.
Cc1ccc2oc(-c3ccc(NC(=O)CC(C)C)cc3)nc2c1	153.6*	2.39	-58.6	119.4	-11.2	104.5	212.5*	130.5	107.9
CCOc1ccc2nc(N/C(N)=N/C(=S)Nc3ccc(C)c(C)c3)nc(C)c2c1	90.6	1.07	10.5	-5.3	0.4	94.6	.	.	.
CCCN(CCC)c1ncnc2c1cnn2-c1ccc(OC)cc1	161.7*	2.08	-66.9	136.8*	.	78.2	249.4*	145.1*	105.1
Cc1[nH]c2ccccc2c1C(=O)C(=O)NCc1ccco1	93.5	1.18	5.0	3.9	-1.4	96.0	.	.	.
CCCC(=O)Nc1c(-c2ccccc2)c(=O)c(C)nn1-c1ccc(C)cc1	.	.	.	.	-2.6	.	.	.	.
COc1ccc(-c2csc(-c3ccccc3)n2)c(OC)c1	153.4*	11.7*	-60.6	195.0*	.	92.8	226.9*	144.4*	144.0*
CC(NC(=O)CCN1C(=O)c2ccccc2C1=O)c1ccccc1 (stereo not given)	.	.	.	.	8.0	.	.	.	.
CNS(=O)(=O)c1cccc(C(=O)OCC(=O)Nc2ccc(N3CCCCC3)cc2)c1	106.0	1.54	-6.3	26.6	1.6	97.4	.	.	.
Cc1ccc(/C=N/NC(=O)c2ccncc2)o1	101.7	1.13	-1.9	3.0	12.0	94.2	.	.	.
Cc1ccc(NC(=S)NC(=O)c2ccc(Br)o2)c(C)c1	152.1*	2.22	-59.2	93.9	-11.1	90.4	164.5*	128.0	107.0
Cc1ccc(/C(N)=N/OC(=O)c2cccs2)cc1	163.8*	1.06	-71.7	.	2.6	93.2	188.2*	141.8*	115.9*
COc1ccc(NC(=O)/C(Cl)=C(/Cl)S(=O)(=O)Cc2ccccc2)cn1	170.3*	0.27	-137.0	-76.9	7.8	108.8	160.1*	90.2	116.0*
COc1cccc(NC(=O)c2cc3ccccc3o/c2=N\O)c1	.	.	.	.	6.8	.	.	.	.
Cc1cccc(NC(=S)NC(=O)c2ccc(Br)o2)c1C	96.1	1.11	2.9	11.7	8.5	89.4	.	.	.
COc1cc(C(=O)Nc2nc(-c3cccs3)cs2)cc(OC)c1OC	104.3	0.35	-4.6	19.1	-8.7	76.1	.	.	.
O=c1c2ccccc2cnn1-c1ccc(Cl)cc1	166.2*	5.07*	-72.5	116.9	1.7	106.4	192.2*	131.2	127.7*
COc1ccc2c(Cl)c(C(=O)N/N=C3\CCCC(=O)C3)sc2c1	128.4	1.06	-32.3	29.3	-16.9	118.9	.	.	.
Cc1ccc(N/C=C2/Sc3ccccc3NC2=O)cc1	168.4*	1.73	-77.2	122.6	-2.1	93.7	192.1*	134.6*	90.5
COc1cc(N)c(Cl)cc1NC(=O)c1ccccc1	107.3	1.29	-7.9	-16.6	-28.2	97.6	.	.	.
O=C(Nc1cccnc1)c1cc2c(ccc3ccccc32)o1	177.4*	5.29*	-84.7	220.1*	.	79.6	259.5*	143.8*	110.8*
COc1cc2c(cc1OC)CN(C(=S)Nc1ccccc1Cl)CC2	83.5	0.9	16.1	-0.3	5.5	79.5	.	.	.
CC(C)(C)OC(=O)N/N=C\C=C\c1ccc2c(c1)OCO2	158.4*	1.12	-65.7	.	.	102.9	184.5*	130.4	111.1*
COc1ccc2cc(-c3nc4ccccc4n3C)c(=O)oc2c1	154.7*	3.39*	-53.2	91.8	.	103.0	168.9*	123.8	117.1*
Cc1cccc(NC(=O)Cn2cnc3c(oc4ccccc43)c2=O)c1C	105.6	1.29	-5.7	4.1	10.4	103.2	.	.	.
SMILES	STAT1 activator	NF-kB neuron act	STAT1 blocker	APP 5'UTR act	Pf gamet viab	STAT3 activator	STAT1 act conf	NFkB act	STAT3 act STAT1c
COc1ccc(CC(=O)NNc2ncnc3c2cnn3-c2ccc(C)cc2)cc1OC	91.2	0.74	9.8	-13.1	10.0	94.4	.	.	.
CC1=NN(C(=O)c2ccc(C)o2)C(O)(c2ccccc2)C1 (stereo not given)	158.7*	1.03	-66.8	48.7	-27.2	107.5	108.8	102.6	94.1
CCOc1cc(C2NC(=O)NC(C)=C2C(=O)OCC2CCCCC2)ccc1O (stereo not given)	.	.	.	.	6.1	.	.	.	.
Cc1cccc(NC(=O)Nc2ccc(Cl)cc2)n1	.	.	.	.	20.4	.	.	.	.
Cc1ccc(SCCCCN2CCNCC2)cc1	109.5	1.13	-10.7	24.4	-5.0	77.7	.	.	.
Cc1ccnc(NC(=O)Nc2ccc3c(c2)N(C)C(=O)CS3)c1	181.2*	1.13	-89.5	38.1	.	80.8	191.7*	134.7*	96.4
COC(=O)c1sc(S(=O)(=O)Nc2ccc(C)cc2)c(C(=O)OC)c1C	94.5	1.21	6.1	-9.9	-1.8	87.7	.	.	.
O=C(NC1=NCCS1)c1sc2ccccc2c1Cl	172.6*	7.12*	-79.0	145.7*	-10.0	102.7	210.3*	129.7	115.9*
Cc1ccsc1/C=N/NC(=O)Nc1ccccc1	172.4*	3.96*	-80.3	147.1*	15.3	97.2	191.7*	130.2	97.9
CC1CC1C(=O)Nc1ccc(-c2ccccc2)cc1 (stereo not given)	155.2*	3.3*	-62.1	120.7	1.4	93.9	162.3*	127.0	96.8
COC(=O)C(Cc1ccccc1)NC(=O)CCCC(=O)NCc1cccc(OC)c1 (stereo not given)	.	.	.	.	3.9	.	.	.	.
O=C1CCCC/C1=C/Nc1cccc(C(F)(F)F)c1	123.1	1.32	-27.3	-3.6	.	98.5	.	.	.
Cc1nn(-c2ccc(Cl)c(Cl)c2Cl)c(=O)c2ccccc12	96.7	1.07	3.6	22.7	17.3	93.3	.	.	.
CC1(C)CC(=O)C=C(c2ccc(F)nc2)C1	.	.	.	.	8.9	.	.	.	.
Cn1cccc1/C=C1\CCC/C(=C\c2cccn2C)C1=O	151.9*	5.99*	-56.1	143.2*	-4.5	92.8	228.5*	155.2*	107.7
Cc1cnc(C(=O)Nc2ccc(C(C)C)cc2)cn1	158.7*	4.51*	-62.6	78.4	-24.3	84.7	179.9*	135.6*	95.3
Cc1cccc(OCC(=O)Nc2ccc(C(=O)c3ccc(C(=O)O)cc3)cc2)c1	104.0	0.96	-6.3	8.4	-14.9	101.9	.	.	.

Source: PubChem
